Reference: ChEMBL document CHEMBL4000147, “Pyrrolo[2,3-b]pyridine derivatives as potent Bruton's tyrosine kinase inhibitors” (Bioorg Med Chem, 2015)

Tests used:
[1] = target: T1, Tyrosine-protein kinase BTK (Homo sapiens, UniProt Q06187); assay: Inhibition of BTK in human Ramos cells assessed as inhibition of anti human IgM-induced calcium influx preincubated for 20 mins in dark followed by anti human IgM induction for 8 mins by FLIPR assay; format: cell-based
[2] = target: T1, Tyrosine-protein kinase BTK; assay: Inhibition of recombinant human His-tagged full length BTK expressed in baculovirus using biotin labeled peptide substrate after 1 hr by HRTF kinase/TR-FRET assay
[3] = Clearance in Sprague-Dawley rat at 4 mg/kg, po by LC/MS/MS analysis; format: ADME, organism-based; details: in vivo
Method in brief: (§1)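 Three male SD rats (180–240 g) dosed orally, 4 mg/kg, dosing volume 5 mL/kg. Blood sampled at 2, 5, 15, 30 min and 1, 2, 4, 6, 8, 10, 24 h, centrifuged 4000 rpm 5 min at 4 °C. Plasma analysed after protein precipitation by LC/MS/MS in SRM mode with internal standard. Parameters from concentration–time data by noncompartmental analysis.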

[4] = Cmax in Sprague-Dawley rat at 4 mg/kg, po by LC/MS/MS analysis; format: ADME, organism-based; design: dose 4 mg/kg, route oral; details: in vivo; method in brief: as §1
[5] = Tmax in Sprague-Dawley rat at 4 mg/kg, po by LC/MS/MS analysis; format: ADME, organism-based; details: in vivo; method in brief: as §1
[6] = Half life in Sprague-Dawley rat at 4 mg/kg, po by LC/MS/MS analysis; format: ADME, organism-based; details: in vivo; method in brief: as §1
[7] = AUClast in Sprague-Dawley rat at 4 mg/kg, po by LC/MS/MS analysis; format: ADME, organism-based; design: dose 4 mg/kg, route oral, time 0 - last; details: in vivo; method in brief: as §1

T1 sequence (Q06187 whole entry): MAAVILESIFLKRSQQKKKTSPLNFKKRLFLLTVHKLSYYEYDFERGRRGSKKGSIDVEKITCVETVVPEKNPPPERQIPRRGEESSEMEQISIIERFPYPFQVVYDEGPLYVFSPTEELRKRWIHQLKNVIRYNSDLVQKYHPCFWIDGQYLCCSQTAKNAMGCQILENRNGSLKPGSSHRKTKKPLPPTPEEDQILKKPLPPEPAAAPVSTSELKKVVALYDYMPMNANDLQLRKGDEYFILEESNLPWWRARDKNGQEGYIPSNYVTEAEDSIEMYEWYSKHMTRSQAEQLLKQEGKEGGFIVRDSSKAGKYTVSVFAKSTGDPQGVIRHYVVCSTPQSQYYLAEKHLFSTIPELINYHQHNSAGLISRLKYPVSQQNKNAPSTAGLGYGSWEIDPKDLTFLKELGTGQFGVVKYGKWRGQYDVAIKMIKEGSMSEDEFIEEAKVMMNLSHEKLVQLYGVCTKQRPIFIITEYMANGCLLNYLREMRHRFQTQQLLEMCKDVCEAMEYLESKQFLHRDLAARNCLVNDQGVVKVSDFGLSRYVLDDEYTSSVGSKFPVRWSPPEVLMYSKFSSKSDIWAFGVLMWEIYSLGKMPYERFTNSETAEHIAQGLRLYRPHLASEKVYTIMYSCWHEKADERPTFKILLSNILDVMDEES

Row | SMILES | IC50 [1] [nM] | IC50 [2] [nM] | CL/F [3] [mL/min/kg] | Cmax [4] [ng/mL] | Tmax [5] [h] | half-life [6] [h] | AUC(0-t) [7] [ng·h/mL]
1 | CC(=O)N1CC=C(c2cc3c(-c4cccc(-n5ccc6cc(C7CC7)cc(F)c6c5=O)c4CO)ccnc3[nH]2)CC1 | 12 | 6.7 |  |  |  |  | 
2 | CC(=O)c1cc(-c2cc3c(-c4cccc(-n5ccc6cc(C7CC7)cc(F)c6c5=O)c4CO)ccnc3[nH]2)cs1 | 69 | 78.1 |  |  |  |  | 
3 | CC(=O)c1ccc(-c2cc3c(-c4cccc(-n5ccc6cc(C7CC7)cc(F)c6c5=O)c4CO)ccnc3[nH]2)cc1 | 32 | 21.3 |  |  |  |  | 
4 | CN1CCN(c2ccc(Nc3cc(-c4cccc(-n5ccc6cc(C7CC7)cc(F)c6c5=O)c4CO)cn(C)c3=O)nc2)CC1 |  |  | 53.3 | 134 | 4 | 4.4 | 1050
5 | COc1ccc(-c2cc3c(-c4cccc(-n5ccc6cc(C7CC7)cc(F)c6c5=O)c4CO)ccnc3[nH]2)cc1 | 56.3 | 27.3 |  |  |  |  | 
6 | CN(C)C(=O)N1CC=C(c2cc3c(-c4cccc(-n5ccc6cc(C7CC7)cc(F)c6c5=O)c4CO)ccnc3[nH]2)CC1 | 14 | 6 | 20 | 739 | 1.9 | 8.9 | 3420
7 | O=C(c1ccc(-c2cc3c(-c4cccc(-n5ccc6cc(C7CC7)cc(F)c6c5=O)c4CO)ccnc3[nH]2)cc1)N1CCCCC1 | 52 | 38 |  |  |  |  | 
8 | CN(C)C(=O)N1CC=C(c2cc3c(-c4cccc(-n5ccc6cc(C7CC7)cc(F)c6c5=O)c4CO)cccc3[nH]2)CC1 | > 5000 | > 5000 |  |  |  |  | 
9 | CN(C)C(=O)c1ccc(-c2nc3c(-c4cccc(-n5ccc6cc(C7CC7)cc(F)c6c5=O)c4CO)ccnc3[nH]2)cc1 | 92.7 | 33.3 |  |  |  |  | 
10 | O=c1c2c(F)cc(C3CC3)cc2ccn1-c1cccc(-c2ccnc3[nH]c(C4=CCN(C5COC5)CC4)cc23)c1CO | 3 | 31.4 |  |  |  |  | 
11 | CN(C)S(=O)(=O)N1CC=C(c2cc3c(-c4cccc(-n5ccc6cc(C7CC7)cc(F)c6c5=O)c4CO)ccnc3[nH]2)CC1 | 27 | 9.7 |  |  |  |  | 
12 | CN(C)C(=O)N1CC=C(c2cc3c(-c4cccc(-n5ccc6cc(C7CC7)cc(F)c6c5=O)c4CO)ncnc3[nH]2)CC1 |  |  | 43.3 | 422 | 0.8 | 5.4 | 1790
13 | O=C(C1CC1)N1CC=C(c2cc3c(-c4cccc(-n5ccc6cc(C7CC7)cc(F)c6c5=O)c4CO)ccnc3[nH]2)CC1 | 16 | 10.4 |  |  |  |  | 
14 | Cn1ccc(-c2cc3c(-c4cccc(-n5ccc6cc(C7CC7)cc(F)c6c5=O)c4CO)ccnc3[nH]2)n1 | 9.5 | 20.6 |  |  |  |  | 
15 | O=c1c2c(F)cc(C3CC3)cc2ccn1-c1cccc(-c2ccnc3[nH]c(-c4ccc(CN5CCOCC5)cc4)cc23)c1CO | 69 | 18.1 |  |  |  |  | 
16 | O=c1c2c(F)cc(C3CC3)cc2ccn1-c1cccc(-c2ccnc3[nH]c(C4=CCNCC4)cc23)c1CO | 3 | 28.3 |  |  |  |  | 
17 | O=C(N1CC=C(c2cc3c(-c4cccc(-n5ccc6cc(C7CC7)cc(F)c6c5=O)c4CO)ccnc3[nH]2)CC1)N1CCOCC1 | 42 | 7.3 |  |  |  |  | 
18 | Cc1cc2c(-c3cccc(-n4ccc5cc(C6CC6)cc(F)c5c4=O)c3CO)ccnc2[nH]1 | 213 | 395 |  |  |  |  | 
19 | CS(=O)(=O)N1CC=C(c2cc3c(-c4cccc(-n5ccc6cc(C7CC7)cc(F)c6c5=O)c4CO)ccnc3[nH]2)CC1 | 410 | 7.1 |  |  |  |  | 
20 | O=c1c2c(F)cc(C3CC3)cc2ccn1-c1cccc(-c2ccnc3[nH]c(-c4ccc(O)cc4)cc23)c1CO | 110 | 39.8 |  |  |  |  | 
21 | Nc1cccc(-c2cc3c(-c4cccc(-n5ccc6cc(C7CC7)cc(F)c6c5=O)c4CO)ccnc3[nH]2)c1 | 2410 | 110 |  |  |  |  | 
22 | COc1ccc(-c2cc3c(-c4cccc(-n5ccc6cc(C7CC7)cc(F)c6c5=O)c4CO)ccnc3[nH]2)cn1 | 196 | 68.3 |  |  |  |  | 
23 | CN(C)C(=O)c1ccc(-c2cc3c(-c4cccc(-n5ccc6cc(C7CC7)cc(F)c6c5=O)c4CO)ccnc3[nH]2)cc1 | 94.2 | 12.1 |  |  |  |  | 
